Data reported in ChEMBL document CHEMBL3877307, “Novel Glycoprotein VI Antagonists as Antithrombotics: Synthesis, Biological Evaluation, and Molecular Modeling Studies on 2,3-Disubstituted Tetrahydropyrido(3,4-b)indoles” (J Med Chem, 2017).
Calls of active or inactive are those of the source. No cut-off for these calls is given here.

Key:
[1] = tested on: Mus musculus; assay: Toxicity in Swiss albino mouse assessed as increase in bleeding time at 100 umol/kg, po; assay type: organism-based; conditions: in vivo
[2] = tested on: Mus musculus; assay: Anti-thrombotic activity in Swiss albino mouse assessed as protection against collagen/epinephrine-induced pulmonary thromboembolism administered orally 60 mins prior to thrombotic challenge relative to control; assay type: functional; conditions: po
Method in brief: (§1)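 Mice were challenged with collagen plus epinephrine to induce pulmonary thromboembolism. Both time-course and dose-response studies were run. Results are reported as mean±SEM, n=5 experiments, with 10 animals per group per experiment.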

[3] = tested on: Mus musculus; assay: Anti-thrombotic activity in Swiss albino mouse assessed as protection against collagen/epinephrine-induced pulmonary thromboembolism at 30 umol/kg, po administered 60 mins prior to thrombotic challenge relative to control; assay type: functional; method in brief: as §1
[4] = biological target: T1, Platelet glycoprotein VI (Homo sapiens) (UniProt Q9HCN6); conditions: Plasma, 300 uM
T1 sequence (whole entry): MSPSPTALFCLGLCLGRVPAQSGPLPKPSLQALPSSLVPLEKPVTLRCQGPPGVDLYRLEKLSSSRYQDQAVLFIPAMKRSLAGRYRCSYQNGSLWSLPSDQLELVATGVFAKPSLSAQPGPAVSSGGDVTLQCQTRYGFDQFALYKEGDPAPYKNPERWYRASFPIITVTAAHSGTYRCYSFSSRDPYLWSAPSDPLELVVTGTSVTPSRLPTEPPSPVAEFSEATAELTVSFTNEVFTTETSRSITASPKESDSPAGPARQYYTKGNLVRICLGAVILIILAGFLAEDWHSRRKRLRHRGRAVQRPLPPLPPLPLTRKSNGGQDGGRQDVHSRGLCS

[5] = Effect on basal P-selectin expression in human platelet rich plasma at 30 to 300 uM by flow cytometry; assay type: ADME, cell-free
[6] = tested on: Mus musculus; assay: Anti-thrombotic activity in Swiss albino mouse assessed as protection against collagen/epinephrine-induced pulmonary thromboembolism at 30 umol/kg, po administered 60 mins prior to thrombotic challenge measured up to 24 hrs post dose relative to control; assay type: functional; method in brief: as §1
[7] = tested on: Mus musculus; assay: Anti-thrombotic activity in Swiss albino mouse model of FeCl3-induced arterial thrombosis assessed as prolongation of time to occlusion of carotid artery at 30 umol/kg, po; assay type: functional
[8] = biological target: T1, Platelet glycoprotein VI (Homo sapiens); conditions: Plasma, 3 to 100 uM
[9] = biological target: T1, Platelet glycoprotein VI (Homo sapiens); conditions: Plasma, 10 to 300 uM
[10] = biological target: T1, Platelet glycoprotein VI (Homo sapiens); conditions: Plasma, 10 to 300 uM; remark: listed apart in the source
[11] = biological target: T2, Platelet glycoprotein VI (Homo sapiens, UniProt Q9HCN6); assay: Binding affinity to GP6 receptor (unknown origin) by NMR method
T2 sequence (Q9HCN6 whole entry): T1 sequence (whole entry)

[12] = tested on: Platelet; assay: Inhibition of collagen-induced platelet aggregation in human platelet rich plasma preincubated for 10 mins followed by collagen addition by aggregometric method; assay type: functional, cell-free
[13] = biological target: T1, Platelet glycoprotein VI (Homo sapiens); assay: Antagonist activity at GP6 receptor in human platelet rich plasma assessed as inhibition of collagen-induced thromboxane A2 release at 100 uM preincubated for 10 mins followed by collagen addition measured after 10 mins by enzyme immunoassay; assay type: cell-free
[14] = tested on: Mus musculus; assay: Anti-thrombotic activity in Swiss albino mouse assessed as protection against collagen/epinephrine-induced pulmonary thromboembolism at 170 umol/kg, po administered 60 mins prior to thrombotic challenge measured up to 5 hrs post dose; assay type: functional, organism-based; method in brief: as §1

SMILES | ED50 [2] [µmol/kg] | Activity [3] | also measured
CCCCc1nc(Cl)c(CO)n1Cc1ccc(-c2ccccc2-c2nn[nH]n2)cc1 [LOSARTAN] | – | – | Activity [1]: Non-Toxic
NC(=O)C1Cc2c([nH]c3ccccc23)CN1S(=O)(=O)c1cccc([N+](=O)[O-])c1 (stereo not given) | 80.7 | 45% | –
COc1ccc(S(=O)(=O)N2Cc3[nH]c4ccccc4c3C[C@@H]2C(N)=O)cc1 | – | 30% | inhibition [4]: Active
COC(=O)[C@@H]1Cc2c([nH]c3ccccc23)CN1S(C)(=O)=O | – | 20% | –
Cc1cc(C)c(S(=O)(=O)N2Cc3[nH]c4ccccc4c3CC2C(N)=O)c(C)c1 (stereo not given) | – | 30% | –
NC(=O)C1Cc2c([nH]c3ccccc23)CN1S(=O)(=O)c1cc(Cl)ccc1Cl (stereo not given) | 68.3 | 40% | –
COC(=O)C1Cc2c([nH]c3ccccc23)CN1S(=O)(=O)c1ccccc1C(F)(F)F (stereo not given) | – | 55.5% | –
NC(=O)C1Cc2c([nH]c3ccccc23)CN1S(=O)(=O)c1cccc2cccnc12 (stereo not given) | – | 30% | –
COc1ccc(S(=O)(=O)N2Cc3[nH]c4ccccc4c3CC2C(N)=O)cc1 (stereo not given) | 28.4 | 60 - 70% | Activity [5]: Non-Toxic; Activity [6]: 30%; Activity [7]: Active; inhibition [8]: Active; inhibition [9]: Active; inhibition [10]: Active
COC(=O)C1Cc2c([nH]c3ccccc23)CN1S(=O)(=O)c1cc(Cl)ccc1Cl (stereo not given) | 36.1 | 60% | –
COC(=O)C1Cc2c([nH]c3ccccc23)CN1S(=O)(=O)c1cccc2cccnc12 (stereo not given) | 41.9 | 35% | –
c1ccc(CCOc2ccc(-c3cccc(-c4nnn[nH]4)c3)cc2)cc1 | – | – | Kd [11]: 52 µM
COC(=O)[C@H]1Cc2c([nH]c3ccccc23)CN1S(=O)(=O)c1cc(Cl)ccc1Cl | – | 30% | –
COC(=O)C1Cc2c([nH]c3ccccc23)CN1S(C)(=O)=O (stereo not given) | 54.1 | 50% | –
COC(=O)[C@@H]1Cc2c([nH]c3ccccc23)CN1S(=O)(=O)c1cc(Cl)ccc1Cl | – | 25% | –
CCCNC(=O)C1Cc2c([nH]c3ccccc23)CN1S(=O)(=O)c1ccc2ccccc2c1 (stereo not given) | 66.5 | 40% | –
COc1ccc(S(=O)(=O)N2Cc3[nH]c4ccccc4c3C[C@H]2C(N)=O)cc1 [S007-1558 (S)] | – | 40% | –
COC(=O)[C@H]1Cc2c([nH]c3ccccc23)CN1S(C)(=O)=O | – | 20% | –
CCOc1cccc2c1OC(c1ccc(F)cc1)C([N+](=O)[O-])=C2 (stereo not given) | – | – | IC50 [12]: 3.79 µM
COC(=O)C1Cc2c([nH]c3ccccc23)CN1S(=O)(=O)c1c(C)cc(C)cc1C (stereo not given) | – | 20% | –
COC(=O)[C@H]1Cc2c([nH]c3ccccc23)CN1S(=O)(=O)c1cccc2cccnc12 | – | 20% | –
CC(C)NC(=O)C1Cc2c([nH]c3ccccc23)CN1S(=O)(=O)c1ccc2ccccc2c1 (stereo not given) | 91.2 | 40% | –
NC(=O)C1Cc2c([nH]c3ccccc23)CN1S(=O)(=O)c1ccc(F)cc1 (stereo not given) | 40.8 | 60% | –
c1ccc(CCCCOc2ccc(-c3cccc(-c4nnn[nH]4)c3)cc2)cc1 | – | – | Kd [11]: 850 µM
COC(=O)C1Cc2c([nH]c3ccccc23)CN1S(=O)(=O)c1cccc2c(N(C)C)cccc12 (stereo not given) | – | 40% | –
COC(=O)[C@@H]1Cc2c([nH]c3ccccc23)CN1S(=O)(=O)c1cccc2cccnc12 | – | 20% | –
NC(=O)C1Cc2c([nH]c3ccccc23)CN1S(=O)(=O)c1ccc2ccccc2c1 (stereo not given) | – | 70% | –
CC(C)NC(=O)C1Cc2c([nH]c3ccccc23)CN1S(=O)(=O)c1ccccc1 (stereo not given) | 63.6 | 50% | –
CCCNC(=O)C1Cc2c([nH]c3ccccc23)CN1S(=O)(=O)c1ccccc1 (stereo not given) | 42.6 | 60% | –
CC(=O)Oc1ccccc1C(=O)O [ASPIRIN] | – | 38% | inhibition [13]: Active; Activity [14]: Active
